Results taken from ChEMBL document CHEMBL4689842, “EUbOPEN Chemogenomics Library wave 1” (2021).

System: U2OS
Experiment: Multiplex assay against U2OS
Assay type: toxicity, cell-based
Settings: human
Method in brief: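 Live cells were stained at seeding with Hoechst33342, BioTracker Green Microtubule Cytoskeleton Dye, MitoTracker Red and Annexin V Alexa Fluor 680, then imaged on a CQ1 microscope at 37°C and 5% CO2 after compound addition. CellPathfinder machine-learning gating split cells into Hoechst high-intensity objects or normal cells. Normal cells were split into healthy, pyknosed or fragmented nuclei, and pyknosed cells into mitotic or apoptotic. Tubulin, mitochondrial-mass and membrane-permeability phenotypes are per cents of healthy-nucleus cells.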

[1] = 12 h, 1 µM, compound concentration 1 uM, replicate 1
[2] = 12 h, 1 µM, compound concentration 1 uM, replicate 2
[3] = 12 h, 10 µM, compound concentration 10 uM, replicate 1
[4] = 12 h, 10 µM, compound concentration 10 uM, replicate 2
[5] = 24 h, 1 µM, compound concentration 1 uM, replicate 1
[6] = 24 h, 1 µM, compound concentration 1 uM, replicate 2
[7] = 24 h, 10 µM, compound concentration 10 uM, replicate 1
[8] = 24 h, 10 µM, compound concentration 10 uM, replicate 2

c1ccc2oc(-c3csc(C4CCN(Cc5nc6ncccc6[nH]5)CC4)n3)cc2c1
Population Apoptotic (%) [1]: 8%
Population Fragmented Nuclei (%) [1]: 2%
Population Healthy Nuclei (%) [1]: 90%
Population Hoechst High Intensity Objects (%) [1]: 3%
Population Membrane Permeable-Phenotype (%) [1]: 12%
Population Mitochondria Different-Phenotype (%) [1]: 15%
Population Mitotic Cells (%) [1]: 91%
Population Normal (%) [1]: 96%
Population Pyknosed Nuclei (%) [1]: 6%
Population Tubulin-Different-Phenotype (%) [1]: 10%
Total Cell Count [1]: 182
Population Apoptotic (%) [2]: 25%
Population Fragmented Nuclei (%) [2]: 8%
Population Healthy Nuclei (%) [2]: 85%
Population Hoechst High Intensity Objects (%) [2]: 7%
Population Membrane Permeable-Phenotype (%) [2]: 8%
Population Mitochondria Different-Phenotype (%) [2]: 27%
Population Mitotic Cells (%) [2]: 75%
Population Normal (%) [2]: 92%
Population Tubulin-Different-Phenotype (%) [2]: 15%
Total Cell Count [2]: 141
Population Apoptotic (%) [3]: 42%
Population Fragmented Nuclei (%) [3]: 4%
Population Healthy Nuclei (%) [3]: 91%
Population Hoechst High Intensity Objects (%) [3]: 3%
Population Membrane Permeable-Phenotype (%) [3]: 9%
Population Mitochondria Different-Phenotype (%) [3]: 25%
Population Mitotic Cells (%) [3]: 57%
Population Normal (%) [3]: 96%
Population Pyknosed Nuclei (%) [3]: 3%
Population Tubulin-Different-Phenotype (%) [3]: 29%
Total Cell Count [3]: 205
Population Apoptotic (%) [4]: 25%
Population Fragmented Nuclei (%) [4]: 7%
Population Healthy Nuclei (%) [4]: 88%
Population Hoechst High Intensity Objects (%) [4]: 15%
Population Membrane Permeable-Phenotype (%) [4]: 18%
Population Mitochondria Different-Phenotype (%) [4]: 34%
Population Mitotic Cells (%) [4]: 75%
Population Normal (%) [4]: 84%
Population Pyknosed Nuclei (%) [4]: 4%
Population Tubulin-Different-Phenotype (%) [4]: 34%
Total Cell Count [4]: 114
Population Apoptotic (%) [5]: 40%
Population Fragmented Nuclei (%) [5]: 2%
Population Healthy Nuclei (%) [5]: 90%
Population Hoechst High Intensity Objects (%) [5]: 2%
Population Membrane Permeable-Phenotype (%) [5]: 7%
Population Mitochondria Different-Phenotype (%) [5]: 16%
Population Mitotic Cells (%) [5]: 60%
Population Normal (%) [5]: 97%
Population Tubulin-Different-Phenotype (%) [5]: 19%
Total Cell Count [5]: 223
Population Apoptotic (%) [6]: 25%
Population Fragmented Nuclei (%) [6]: 4%
Population Healthy Nuclei (%) [6]: 88%
Population Hoechst High Intensity Objects (%) [6]: 3%
Population Membrane Permeable-Phenotype (%) [6]: 9%
Population Mitochondria Different-Phenotype (%) [6]: 24%
Population Mitotic Cells (%) [6]: 75%
Population Normal (%) [6]: 96%
Population Pyknosed Nuclei (%) [6]: 6%
Population Tubulin-Different-Phenotype (%) [6]: 22%
Total Cell Count [6]: 181
Population Apoptotic (%) [7]: 45%
Population Fragmented Nuclei (%) [7]: 5%
Population Healthy Nuclei (%) [7]: 90%
Population Hoechst High Intensity Objects (%) [7]: 1%
Population Membrane Permeable-Phenotype (%) [7]: 5%
Population Mitochondria Different-Phenotype (%) [7]: 14%
Population Mitotic Cells (%) [7]: 54%
Population Normal (%) [7]: 98%
Population Pyknosed Nuclei (%) [7]: 3%
Total Cell Count [7]: 282
Population Apoptotic (%) [8]: 0%
Population Fragmented Nuclei (%) [8]: 4%
Population Healthy Nuclei (%) [8]: 91%
Population Hoechst High Intensity Objects (%) [8]: 9%
Population Membrane Permeable-Phenotype (%) [8]: 11%
Population Mitochondria Different-Phenotype (%) [8]: 33%
Population Mitotic Cells (%) [8]: 100%
Population Normal (%) [8]: 90%
Population Pyknosed Nuclei (%) [8]: 4%
Population Tubulin-Different-Phenotype (%) [8]: 33%
Total Cell Count [8]: 137

CN(C)CCOc1ccc(-c2nc(-c3ccncc3)c(-c3ccc4c(c3)CC/C4=N\O)[nH]2)cc1 [SB590885]
Population Apoptotic (%) [1]: 72%
Population Fragmented Nuclei (%) [1]: 22%
Population Healthy Nuclei (%) [1]: 42%
Population Hoechst High Intensity Objects (%) [1]: 9%
Population Membrane Permeable-Phenotype (%) [1]: 45%
Population Mitochondria Different-Phenotype (%) [1]: 30%
Population Mitotic Cells (%) [1]: 27%
Population Normal (%) [1]: 90%
Population Pyknosed Nuclei (%) [1]: 34%
Population Tubulin-Different-Phenotype (%) [1]: 54%
Total Cell Count [1]: 200
Population Apoptotic (%) [2]: 88%
Population Fragmented Nuclei (%) [2]: 41%
Population Healthy Nuclei (%) [2]: 34%
Population Hoechst High Intensity Objects (%) [2]: 15%
Population Membrane Permeable-Phenotype (%) [2]: 38%
Population Mitochondria Different-Phenotype (%) [2]: 28%
Population Mitotic Cells (%) [2]: 11%
Population Normal (%) [2]: 84%
Population Pyknosed Nuclei (%) [2]: 23%
Population Tubulin-Different-Phenotype (%) [2]: 51%
Total Cell Count [2]: 155
Population Apoptotic (%) [3]: 42%
Population Fragmented Nuclei (%) [3]: 5%
Population Hoechst High Intensity Objects (%) [3]: 3%
Population Membrane Permeable-Phenotype (%) [3]: 11%
Population Mitochondria Different-Phenotype (%) [3]: 23%
Population Mitotic Cells (%) [3]: 57%
Population Normal (%) [3]: 96%
Population Pyknosed Nuclei (%) [3]: 7%
Population Tubulin-Different-Phenotype (%) [3]: 26%
Total Cell Count [3]: 149
Population Apoptotic (%) [4]: 37%
Population Fragmented Nuclei (%) [4]: 6%
Population Healthy Nuclei (%) [4]: 87%
Population Hoechst High Intensity Objects (%) [4]: 10%
Population Membrane Permeable-Phenotype (%) [4]: 14%
Population Mitochondria Different-Phenotype (%) [4]: 28%
Population Mitotic Cells (%) [4]: 62%
Population Normal (%) [4]: 89%
Population Pyknosed Nuclei (%) [4]: 5%
Population Tubulin-Different-Phenotype (%) [4]: 33%
Total Cell Count [4]: 78
Population Apoptotic (%) [5]: 85%
Population Fragmented Nuclei (%) [5]: 15%
Population Healthy Nuclei (%) [5]: 38%
Population Hoechst High Intensity Objects (%) [5]: 19%
Population Membrane Permeable-Phenotype (%) [5]: 34%
Population Mitochondria Different-Phenotype (%) [5]: 34%
Population Mitotic Cells (%) [5]: 14%
Population Normal (%) [5]: 80%
Population Pyknosed Nuclei (%) [5]: 45%
Population Tubulin-Different-Phenotype (%) [5]: 37%
Total Cell Count [5]: 280
Population Apoptotic (%) [6]: 91%
Population Fragmented Nuclei (%) [6]: 35%
Population Healthy Nuclei (%) [6]: 25%
Population Hoechst High Intensity Objects (%) [6]: 21%
Population Membrane Permeable-Phenotype (%) [6]: 33%
Population Mitochondria Different-Phenotype (%) [6]: 41%
Population Mitotic Cells (%) [6]: 8%
Population Normal (%) [6]: 78%
Population Pyknosed Nuclei (%) [6]: 38%
Population Tubulin-Different-Phenotype (%) [6]: 30%
Total Cell Count [6]: 196
Population Apoptotic (%) [7]: 44%
Population Fragmented Nuclei (%) [7]: 5%
Population Healthy Nuclei (%) [7]: 90%
Population Hoechst High Intensity Objects (%) [7]: 2%
Population Membrane Permeable-Phenotype (%) [7]: 12%
Population Mitochondria Different-Phenotype (%) [7]: 21%
Population Mitotic Cells (%) [7]: 55%
Population Normal (%) [7]: 97%
Population Pyknosed Nuclei (%) [7]: 3%
Population Tubulin-Different-Phenotype (%) [7]: 30%
Total Cell Count [7]: 144
Population Apoptotic (%) [8]: 50%
Population Fragmented Nuclei (%) [8]: 7%
Population Healthy Nuclei (%) [8]: 89%
Population Hoechst High Intensity Objects (%) [8]: 7%
Population Membrane Permeable-Phenotype (%) [8]: 8%
Population Mitochondria Different-Phenotype (%) [8]: 38%
Population Mitotic Cells (%) [8]: 50%
Population Normal (%) [8]: 92%
Population Tubulin-Different-Phenotype (%) [8]: 37%
Total Cell Count [8]: 80
